Data from ChEMBL document CHEMBL3244044, “Synthesis and antitumor activity of halogen-substituted 4-(3,3-dimethyl-1-triazeno)quinolines” (J Med Chem, 1978).

Experiments:
Mus musculus [1] = test: Toxicity in mouse P388 cells allografted mouse at 50 mg/kg, ip qd for 9 days; type: organism-based; design: dose 50 mg/kg, route intraperitoneal; details: in vivo, 216 h
In short: (§1)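 NCI protocol. Groups of five to ten mice were inoculated intraperitoneally with about 10^6 tumor cells. Drug was given ip once daily for 9 consecutive days, starting 24 h after tumor implantation, over a range of dose levels. Toxicity was read as the average body weight change at the end of drug treatment.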

P388 [2] = test: Antitumor activity against mouse P388 cells allografted mouse assessed as host survival at 30 mg/kg, ip qd for 9 days relative to control; type: functional; details: route intraperitoneal
In short: (§2)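 NCI protocol: groups of five to ten mice inoculated ip with approximately 10^6 P-388 or L1210 cells. Drug given over a range of dose levels starting 24 h after implantation, once daily for 9 consecutive days. Survival expressed as %T/C = (average survival of treated)/(average survival of control) × 100.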

Mus musculus [3] = test: Toxicity in mouse L1210 cells allografted mouse at 30 mg/kg, ip qd for 9 days; type: organism-based; design: dose 30 mg/kg, route intraperitoneal; details: in vivo, 216 h
In short: (§3)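 Groups of five to ten mice were inoculated ip with about 10^6 L1210 cells and dosed once daily for 9 consecutive days beginning 24 h post-implantation. Toxicity was taken as the average body weight change at the end of drug treatment.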

L1210 [4] = test: Antitumor activity against mouse L1210 cells allografted mouse assessed as host survival at 40 mg/kg, ip qd for 9 days relative to control; type: functional; details: route intraperitoneal; in short: as §2
P388 [5] = test: Antitumor activity against mouse P388 cells allografted mouse assessed as host survival at 50 mg/kg, ip qd for 9 days relative to control; type: functional; details: route intraperitoneal; in short: as §2
L1210 [6] = test: Antitumor activity against mouse L1210 cells allografted mouse assessed as host survival at 30 mg/kg, ip qd for 9 days relative to control; type: functional; details: route intraperitoneal; in short: as §2
Mus musculus [7] = test: Toxicity in mouse P388 cells allografted mouse at 30 mg/kg, ip qd for 9 days; type: organism-based; design: dose 30 mg/kg, route intraperitoneal; details: in vivo, 216 h; in short: as §1
[8] = Binding affinity to synthetic melanin at 5.8 mg/100 mL after 15 mins by UV-spectroscopic analysis; type: physicochemical; details: 0.25 h
In short: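 Synthetic melanin was made from DL-Dopa with tyrosinase in 0.1 M phosphate pH 6.6 at 37 °C for 4 h. Melanin suspension (1.1 mg dry weight) was mixed with phosphate buffer (0.05 M, pH 6.4, 5% Me2SO), water, and 1 mL of drug solution (5.8 mg/100 mL). The mixture was shaken 15 min at room temperature and filtered. Unbound drug in the filtrate was measured by UV against a drug-free blank.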

P388 [9] = test: Antitumor activity against mouse P388 cells allografted mouse assessed as host survival at 40 mg/kg, ip qd for 9 days relative to control; type: functional; details: route intraperitoneal; in short: as §2
Mus musculus [10] = test: Toxicity in mouse L1210 cells allografted mouse at 40 mg/kg, ip qd for 9 days; type: organism-based; design: dose 40 mg/kg, route intraperitoneal; details: in vivo, 216 h; in short: as §3
Mus musculus [11] = test: Toxicity in mouse P388 cells allografted mouse at 40 mg/kg, ip qd for 9 days; type: organism-based; design: dose 40 mg/kg, route intraperitoneal; details: in vivo, 216 h; in short: as §1
L1210 [12] = test: Antitumor activity against mouse L1210 cells allografted mouse assessed as host survival at 70 mg/kg, ip qd for 9 days relative to control; type: functional; details: route intraperitoneal; in short: as §2
Mus musculus [13] = test: Toxicity in mouse P388 cells allografted mouse at 60 mg/kg, ip qd for 9 days; type: organism-based; design: dose 60 mg/kg, route intraperitoneal; details: in vivo, 216 h; in short: as §1
Mus musculus [14] = test: Toxicity in mouse P388 cells allografted mouse at 80 mg/kg, ip qd for 9 days; type: organism-based; design: dose 80 mg/kg, route intraperitoneal; details: in vivo, 216 h; in short: as §1
Mus musculus [15] = test: Toxicity in mouse L1210 cells allografted mouse at 90 mg/kg, ip qd for 9 days; type: organism-based; design: dose 90 mg/kg, route intraperitoneal; details: in vivo, 216 h; in short: as §1
P388 [16] = test: Antitumor activity against mouse P388 cells allografted mouse assessed as host survival at 60 mg/kg, ip qd for 9 days relative to control; type: functional; details: route intraperitoneal; in short: as §2
L1210 [17] = test: Antitumor activity against mouse L1210 cells allografted mouse assessed as host survival at 90 mg/kg, ip qd for 9 days relative to control; type: functional; details: route intraperitoneal; in short: as §2
P388 [18] = test: Antitumor activity against mouse P388 cells allografted mouse assessed as host survival at 80 mg/kg, ip qd for 9 days relative to control; type: functional; details: route intraperitoneal; in short: as §2
L1210 [19] = test: Antitumor activity against mouse L1210 cells allografted mouse assessed as host survival at 80 mg/kg, ip qd for 9 days relative to control; type: functional; details: route intraperitoneal; in short: as §2
Mus musculus [20] = test: Toxicity in mouse L1210 cells allografted mouse at 80 mg/kg, ip qd for 9 days; type: organism-based; design: dose 80 mg/kg, route intraperitoneal; details: in vivo, 216 h; in short: as §1
Mus musculus [21] = test: Toxicity in mouse L1210 cells allografted mouse at 70 mg/kg, ip qd for 9 days; type: organism-based; design: dose 70 mg/kg, route intraperitoneal; details: in vivo, 216 h; in short: as §3

What does the source list for CN(C)/N=N\c1ccnc2cc(Br)ccc12?
Activity (Mus musculus [1]): -15.1%; T/C (P388 [2]): 133%; Activity (Mus musculus [3]): 10%; T/C (L1210 [4]): 141%; T/C (P388 [5]): 125%; T/C (L1210 [6]): 129%; Activity (Mus musculus [7]): -2.4%; Activity [8]: 57.3%; T/C (P388 [9]): 133%; Activity (Mus musculus [10]): -2.8%; Activity (Mus musculus [11]): -8.9%

Which T/C (L1210 [12]) does the source give for CN(C)/N=N\c1ccnc2ccc(I)cc12 here?
Its T/C is 148%.

What about the Activity (Mus musculus [13]) of the same molecule?
Its Activity is 2.6%.

What about the Activity (Mus musculus [14]) of the same molecule?
The Activity was 7.1%.

What about the Activity (Mus musculus [15]) of the same molecule?
Its Activity is -6.4%.

And the T/C (P388 [16])?
The T/C was 133%.

What about the T/C (L1210 [17]) of the same molecule?
The T/C was 158%.

And the Activity [8]?
Its Activity is 60.6%.

What about the T/C (P388 [18]) of the same molecule?
Its T/C is 123%.

And the T/C (P388 [9])?
Its T/C is 117%.

What about the Activity (Mus musculus [11]) of the same molecule?
Its Activity is 10.5%.

What about the T/C (L1210 [19]) of the same molecule?
The T/C was 160%.

What about the Activity (Mus musculus [20]) of the same molecule?
The Activity was -8.2%.

And the Activity (Mus musculus [21])?
The Activity was -23.8%.
